Measured values: ChEMBL document CHEMBL1144710, “epigenetic multiple ligands: mixed histone/protein methyltransferase, acetyltransferase, and class III deacetylase (sirtuin) inhibitors” (J Med Chem, 2008)
Active and inactive are the calls of the source. Unless noted, the calls are words filed in the database; no cut-off is given here.

Tests used:
[1] = tested on: U-937; assay: Inhibition of histone H4R3 methylation in human U937 cells at 50 uM after 24 hrs; format: functional, cell-based
Method in brief: (§1)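 U937 cells treated at 50 µM for 24 h. Histones extracted with Triton buffer, then 0.2 M HCl overnight at 4 °C. 3–10 µg run on 15% SDS-PAGE and immunoblotted with anti-monomethyl-H3K4, monomethyl-H4R3 or dimethyl-H3R17 (1:500, overnight 4 °C), ECL detection. Loading controls: total H4 (H3K4), Ponceau Red (Arg marks).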

[2] = molecular target: RmtA (Emericella nidulans) (UniProt Q5VLE3); assay: Inhibition of Aspergillus nidulans RmtA at 90 uM
Chain of RmtA (Emericella nidulans) (Q5VLE3 as listed by the source): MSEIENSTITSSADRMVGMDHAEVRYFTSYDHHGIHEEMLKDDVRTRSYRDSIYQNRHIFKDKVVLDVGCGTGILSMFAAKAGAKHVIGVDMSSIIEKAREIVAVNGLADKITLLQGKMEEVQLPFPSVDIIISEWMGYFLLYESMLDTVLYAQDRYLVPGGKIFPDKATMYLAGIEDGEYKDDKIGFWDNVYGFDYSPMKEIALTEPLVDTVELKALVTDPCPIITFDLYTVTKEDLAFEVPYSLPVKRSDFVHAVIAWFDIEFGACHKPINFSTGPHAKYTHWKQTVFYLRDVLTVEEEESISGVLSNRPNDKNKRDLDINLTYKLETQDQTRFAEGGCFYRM

[3] = tested on: U-937; assay: Inhibition of histone H3K4 methylation in human U937 cells at 50 uM after 24 hrs; format: functional, cell-based; method in brief: as §1
[4] = tested on: U-937; assay: Inhibition of histone H3R17 methylation in human U937 cells at 50 uM after 24 hrs; format: functional, cell-based; method in brief: as §1
[5] = molecular target: T1, NAD-dependent protein deacetylase sirtuin-2 (Homo sapiens) (UniProt Q8IXJ6); assay: Inhibition of human SIRT2 at 25 uM
T1 sequence (whole entry): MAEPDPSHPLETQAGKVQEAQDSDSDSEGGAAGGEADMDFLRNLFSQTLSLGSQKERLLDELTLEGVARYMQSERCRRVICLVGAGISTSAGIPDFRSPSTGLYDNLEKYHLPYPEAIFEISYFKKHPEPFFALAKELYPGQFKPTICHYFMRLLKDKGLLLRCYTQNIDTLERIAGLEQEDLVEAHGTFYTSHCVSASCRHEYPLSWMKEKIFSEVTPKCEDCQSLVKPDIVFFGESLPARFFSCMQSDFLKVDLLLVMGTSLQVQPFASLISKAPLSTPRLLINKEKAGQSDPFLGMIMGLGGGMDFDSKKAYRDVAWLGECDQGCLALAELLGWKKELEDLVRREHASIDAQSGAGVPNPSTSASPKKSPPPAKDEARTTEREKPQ
Method in brief: (§2)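 Fluorescent two-stage assay. SIRT1 (1 U/well) or SIRT2 (5 U/well) with Fluor de Lys-SIRT1/2 substrate, NAD+ and compound at 25 µM, 37 °C for 2 h. Developer II containing nicotinamide then stopped the reaction and generated signal, read at ex 360/em 460 nm.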

[6] = molecular target: T2, Histone-lysine N-methyltransferase SETD7 (Homo sapiens) (UniProt Q8WTS6); assay: Inhibition of human recombinant SET7 assessed as histone H3 protein methylation at 100 uM
T2 sequence (whole entry): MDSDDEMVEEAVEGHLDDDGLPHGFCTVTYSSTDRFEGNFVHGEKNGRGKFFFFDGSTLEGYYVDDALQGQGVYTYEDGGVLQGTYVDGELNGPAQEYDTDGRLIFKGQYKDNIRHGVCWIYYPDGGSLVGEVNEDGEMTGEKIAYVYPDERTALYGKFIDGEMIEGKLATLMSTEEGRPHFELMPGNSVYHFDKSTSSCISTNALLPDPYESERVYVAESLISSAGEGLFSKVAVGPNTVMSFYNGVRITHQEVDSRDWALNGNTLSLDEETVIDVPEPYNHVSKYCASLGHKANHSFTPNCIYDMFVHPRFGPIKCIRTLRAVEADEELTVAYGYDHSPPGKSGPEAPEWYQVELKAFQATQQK
Method in brief: (§3)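 Recombinant enzymes (0.2 µg) with substrate (0.5 µg: Npl3p for PRMT1, PABP1 for CARM1, histone H3 for SET7), 0.5 µM [3H]AdoMet and 100 µM compound in PBS pH 7.4 with 3.3% v/v DMSO, 90 min at 30 °C. Products separated by 10% SDS-PAGE, transferred to PVDF, detected by fluorography on film overnight.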

[7] = molecular target: RmtA (Emericella nidulans, UniProt Q5VLE3); assay: Inhibition of Aspergillus nidulans RmtA
Chain of RmtA (Q5VLE3 whole entry, the tested form may be a part): as the sequence (Q5VLE3 as listed by the source) above
Method in brief: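 Enzyme was GST-RmtA fusion expressed in E. coli BL21 and glutathione-affinity purified (500 ng), preincubated with compound for 15 min at room temperature. Then 20 µg chicken erythrocyte core histones and 0.55 µCi [3H]AdoMet were added, 30 min at 30 °C. Stopped with 25% TCA, filtered, counted by liquid scintillation.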

[8] = molecular target: Protein arginine N-methyltransferase 1 (Homo sapiens) (UniProt Q99873); assay: Inhibition of human recombinant PRMT1 assessed as histone H4 methylation at 50 uM
Chain of Protein arginine N-methyltransferase 1 (Homo sapiens) (Q99873 whole entry, looked up): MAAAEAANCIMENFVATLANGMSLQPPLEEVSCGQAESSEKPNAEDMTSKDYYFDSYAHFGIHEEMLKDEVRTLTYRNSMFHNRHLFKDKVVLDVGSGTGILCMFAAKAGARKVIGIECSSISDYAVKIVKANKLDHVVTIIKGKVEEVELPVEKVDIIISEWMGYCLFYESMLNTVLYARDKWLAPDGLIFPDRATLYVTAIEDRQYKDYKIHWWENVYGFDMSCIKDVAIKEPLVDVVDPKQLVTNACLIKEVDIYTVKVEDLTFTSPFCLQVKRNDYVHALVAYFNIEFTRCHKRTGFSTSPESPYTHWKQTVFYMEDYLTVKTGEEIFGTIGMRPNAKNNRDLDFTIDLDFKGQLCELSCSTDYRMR

[9] = tested on: U-937; assay: Inhibition of human p300/CBP in U937 cells at 50 uM assessed as histone H3 acetylation; format: cell-based
Method in brief: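 Source was U937 nuclear extract (10 µg per assay) as p300/CBP HAT, with histone H3 substrate and compound at 50 µM or DMSO control for 90 min. Acetyl-H3 detected by indirect ELISA, quantified against acetylated H3 peptide standard curves, […].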

[10] = molecular target: Protein arginine N-methyltransferase 1 (Homo sapiens) (UniProt Q99873); assay: Inhibition of human recombinant PRMT1 assessed as nuclear ribonucleoprotein Npl3p methylation at 100 uM; method in brief: as §3
[11] = tested on: U-937; assay: Induction of granulocytic differentiation in human U937 cells assessed as CD11c expression at 1 uM after 30 hrs; format: functional
Method in brief: (§4)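 U937 cells treated for 30 h, then stained with PE-conjugated CD11c (PE mouse IgG1 as control) for 30 min at 4 °C in the dark and resuspended in PBS with PI (0.25 µg/mL). Read-out is percent CD11c-positive/PI-negative cells, with dead PI-positive cells excluded. Coloured compounds limited the top dose to 5 µM or lower.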

[12] = molecular target: T3, Histone-arginine methyltransferase CARM1 (Homo sapiens) (UniProt Q86X55); assay: Inhibition of human recombinant CARM1 assessed as poly(A) binding protein 1 methylation at 100 uM; method in brief: as §3
T3 sequence (whole entry): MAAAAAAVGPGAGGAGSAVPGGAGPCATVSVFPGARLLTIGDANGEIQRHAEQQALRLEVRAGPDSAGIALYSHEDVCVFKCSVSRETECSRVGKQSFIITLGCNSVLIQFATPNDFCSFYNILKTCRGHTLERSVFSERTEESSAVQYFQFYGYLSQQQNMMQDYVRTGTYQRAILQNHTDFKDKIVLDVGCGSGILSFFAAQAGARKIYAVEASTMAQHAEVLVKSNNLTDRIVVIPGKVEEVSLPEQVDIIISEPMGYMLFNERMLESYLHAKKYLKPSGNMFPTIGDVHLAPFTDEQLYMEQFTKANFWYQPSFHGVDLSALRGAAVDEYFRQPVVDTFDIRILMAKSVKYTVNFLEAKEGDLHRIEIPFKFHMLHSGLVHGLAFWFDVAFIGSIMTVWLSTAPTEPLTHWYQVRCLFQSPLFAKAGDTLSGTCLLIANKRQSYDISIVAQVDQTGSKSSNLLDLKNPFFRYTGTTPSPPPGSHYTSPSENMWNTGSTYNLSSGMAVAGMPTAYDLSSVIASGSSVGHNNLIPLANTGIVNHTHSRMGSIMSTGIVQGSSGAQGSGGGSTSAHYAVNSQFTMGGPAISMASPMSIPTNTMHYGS

[13] = molecular target: T4, NAD-dependent protein deacetylase sirtuin-1 (Homo sapiens) (UniProt Q96EB6); assay: Inhibition of human SIRT1 at 25 uM; method in brief: as §2
T4 sequence (whole entry): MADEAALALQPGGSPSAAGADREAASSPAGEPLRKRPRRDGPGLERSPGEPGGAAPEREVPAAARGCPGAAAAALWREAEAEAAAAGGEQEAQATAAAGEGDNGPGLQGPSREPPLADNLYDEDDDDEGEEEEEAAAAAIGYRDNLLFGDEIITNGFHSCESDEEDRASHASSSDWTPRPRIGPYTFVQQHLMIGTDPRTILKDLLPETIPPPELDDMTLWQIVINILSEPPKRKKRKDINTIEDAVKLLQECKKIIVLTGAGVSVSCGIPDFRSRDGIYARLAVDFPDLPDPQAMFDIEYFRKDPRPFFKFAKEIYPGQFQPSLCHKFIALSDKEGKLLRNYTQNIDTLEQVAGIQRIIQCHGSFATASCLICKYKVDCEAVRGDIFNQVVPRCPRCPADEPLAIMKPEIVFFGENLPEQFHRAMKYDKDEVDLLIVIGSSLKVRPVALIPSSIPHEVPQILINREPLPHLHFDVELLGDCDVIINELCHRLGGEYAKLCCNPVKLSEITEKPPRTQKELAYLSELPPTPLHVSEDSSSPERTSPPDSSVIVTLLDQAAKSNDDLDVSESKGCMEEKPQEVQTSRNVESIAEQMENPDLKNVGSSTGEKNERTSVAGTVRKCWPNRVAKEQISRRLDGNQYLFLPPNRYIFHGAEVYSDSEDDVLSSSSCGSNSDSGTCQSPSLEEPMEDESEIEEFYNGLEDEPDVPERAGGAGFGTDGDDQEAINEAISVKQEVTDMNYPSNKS

[14] = tested on: U-937; assay: Induction of apoptosis in human U937 cells at 25 uM after 30 hrs; format: functional
Method in brief: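 Apoptosis read as caspase 3 activation by FACS, in U937 cells (RPMI, 10% fetal calf serum, 200000 cells/mL) exposed to 25 µM for 30 h.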

[15] = tested on: U-937; assay: Induction of cell cycle arrest in human U937 cells at 25 uM after 30 hrs; format: functional, cell-based
Method in brief: (§5)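 U937 cells in RPMI with 10% fetal calf serum, HEPES and glutamine, kept at 200000 cells/mL; treated at 25 µM for 30 h, then the distribution across cell cycle phases was analysed.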

[16] = tested on: U-937; assay: Induction of granulocytic differentiation in human U937 cells assessed as CD11c expression at 5 uM after 30 hrs; format: functional; method in brief: as §4
[17] = tested on: U-937; assay: Cell cycle arrest in human U937 cells assessed as accumulation at S phase at 25 uM after 30 hrs; format: functional, cell-based; method in brief: as §5
[18] = tested on: U-937; assay: Induction of granulocytic differentiation in human U937 cells assessed as CD11c expression at 0.5 uM after 30 hrs; format: functional; method in brief: as §4
[19] = tested on: U-937; assay: Cell cycle arrest in human U937 cells assessed as accumulation at G2 phase at 25 uM after 30 hrs; format: functional, cell-based; method in brief: as §5
[20] = 5 uM, in the assay text read “at 5 uM” for “at 1 uM”

Row | Structure (SMILES) | Activity [1] | inhibition [2] | Activity [3] | Activity [4] | inhibition [5] | Activity [6] | IC50 [7] | inhibition [8] | inhibition [9] | Activity [10] | Activity [11, 20] | Activity [12] | inhibition [13] | Activity [14] | Activity [11] | Activity [15] | Activity [16] | Activity [17] | Activity [18] | Activity [19]
1 | O=C(c1cc(Br)c(O)c(Br)c1)c1cc(Br)c(O)c(Br)c1 | Active | 0% | Active | Active |  |  |  |  |  |  |  |  |  |  |  |  |  |  |  | 
2 | O=C(/C=C/c1cc(Br)c(O)c(Br)c1)c1ccc(C(=O)/C=C/c2cc(Br)c(O)c(Br)c2)cc1 | Active |  |  | Active | 56% | Active | 37 µM | 31% | 0% | Active | inactive | Active | 45% |  |  |  |  |  |  | 
3 | O=C1OC2(c3ccccc31)c1cc(Br)c(O)c(Br)c1Oc1c2cc(Br)c(O)c1Br [EOSIN] | Active |  |  | Active | 31% | Active | 18 µM | 96% | 20% | Active |  | Active | 33% | 0.5% | 5.7% | inactive |  |  |  | 
4 | O=C(/C=C/c1ccc(O)c(Br)c1)/C=C/c1cc(Br)c(O)c(Br)c1 | Active |  | inactive | Active | 65% | Active | 40 µM | 17% | 62% | Active |  | Active | 60% | 1% |  |  | 68.1% | Active |  | 
5 | O=C1/C(=C/c2cc(Br)c(O)c(Br)c2)CCC/C1=C\c1cc(Br)c(O)c(Br)c1 | Active |  | Active | Active | 56% | Active | 14 µM | 44% | 96% | Active |  | Active | 50% | 2% |  |  | 70.9% | Active |  | 
6 | O=C(Nc1cc(Br)c(O)c(Br)c1)c1cccc(C(=O)Nc2cc(Br)c(O)c(Br)c2)c1 | Active |  |  | Active | 9% | Active | 13.8 µM | 38% | 81% | Active | inactive | Active | 13% |  |  |  |  |  |  | 
7 | O=C(/C=C/c1cc(Br)c(O)c(Br)c1)/C=C/c1cc(Br)c(O)c(Br)c1 | Active |  | Active | Active | 100% | Active | 69 µM | 76% | 100% |  |  | Active | 61% | 1.1% |  |  | 95.2% |  | 77% | Active
8 | O=C(/C=C/c1cc(Br)c(O)c(Br)c1)CC(=O)/C=C/c1cc(Br)c(O)c(Br)c1 | Active |  |  | Active | 61% | Active | 48 µM | 70% | 58% | Active |  | Active | 52% | 10.5% |  |  | 33% | Active |  | 
9 | CN1C/C(=C\c2cc(Br)c(O)c(Br)c2)C(=O)/C(=C/c2cc(Br)c(O)c(Br)c2)C1 | Active |  | Active | Active | 64% | Active | 39 µM | 73% | 87% | Active |  | Active | 63% | 1% |  |  | 53.2% |  |  | Active
